From ChEMBL document CHEMBL1123778, “Synthesis and 5-lipoxygenase inhibitory activity of 5-hydroperoxy-6,8,11,14-eicosatetraenoic acid analogues” (J Med Chem, 1987)

These molecules were tested against T1, Polyunsaturated fatty acid 5-lipoxygenase (Rattus norvegicus, UniProt P12527) (assay: In vitro inhibitory activity against 5-lipoxygenase from rat basophilic leukemia cells.).
T1 sequence (P12527 whole entry): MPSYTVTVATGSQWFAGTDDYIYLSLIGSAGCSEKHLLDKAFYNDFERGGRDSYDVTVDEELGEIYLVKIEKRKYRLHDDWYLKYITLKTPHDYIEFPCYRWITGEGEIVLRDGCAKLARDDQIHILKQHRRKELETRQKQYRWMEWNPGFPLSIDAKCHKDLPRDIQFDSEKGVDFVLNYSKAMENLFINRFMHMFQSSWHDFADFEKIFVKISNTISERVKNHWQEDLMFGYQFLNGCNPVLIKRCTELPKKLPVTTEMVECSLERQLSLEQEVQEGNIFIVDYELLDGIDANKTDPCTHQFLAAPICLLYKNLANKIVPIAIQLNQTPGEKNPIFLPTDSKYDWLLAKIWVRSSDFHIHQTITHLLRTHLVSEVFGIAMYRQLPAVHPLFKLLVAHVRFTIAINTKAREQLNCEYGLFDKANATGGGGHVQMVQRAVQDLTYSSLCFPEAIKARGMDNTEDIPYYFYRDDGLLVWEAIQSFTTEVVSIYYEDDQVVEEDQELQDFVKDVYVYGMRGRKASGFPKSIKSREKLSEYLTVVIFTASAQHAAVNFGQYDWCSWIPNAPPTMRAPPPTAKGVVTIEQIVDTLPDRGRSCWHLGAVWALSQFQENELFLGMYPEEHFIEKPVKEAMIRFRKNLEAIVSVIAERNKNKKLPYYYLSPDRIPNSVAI

In order of rising IC50:
1. CCCCC/C=C\C/C=C\C/C=C\C=C\C(CCCC(=O)O)CC(=O)NO (centres undefined)  0.19 µM
2. CCCCC/C=C\C/C=C\C/C=C\C=C\C(CCCC(=O)O)C(=O)NO (centres undefined)  1.4 µM
3. CCCCC/C=C\C/C=C\C/C=C\C=C\C(O)CCCC(=O)NO (centres undefined)  2.1 µM
4. CCCCC/C=C\C/C=C\C/C=C\C/C=C\CCCC(=O)NO  2.2 µM
5. CCCCC/C=C\C/C=C\C/C=C\C=C\C(CCCC(=O)O)CCC(=O)NO (centres undefined)  2.8 µM
6. CCCCC/C=C\C/C=C\C\C=C/C=C/C(CCCC(=O)O)=N/NC(N)=O  7 µM
7. CCCCC/C=C\C/C=C\C/C=C\C=C\C(S)CCCC(=O)O (centres undefined)  7.6 µM
8. CCCCC/C=C\C/C=C\C\C=C/C=C/C(CCCC(=O)O)=N/N=C(/N)S  7.9 µM
9. CCCCC/C=C\C/C=C\C/C=C\C=C\C1CCCC(=O)N1 (centres undefined)  10 µM
10. CCCCC/C=C\C/C=C\C\C=C/C=C/C(CCCC(=O)O)=N/O  11 µM
11. CCCCC/C=C\C/C=C\C/C=C\C=C\C(CS)CCCC(=O)O (centres undefined)  11 µM
12. CCCCC/C=C\C/C=C\C/C=C\C=C\C(=O)CCCC(=O)O [5-OXO-ETE]  18 µM
13. CCCCC/C=C\C/C=C\C/C=C\C=C\C(CCCC(=O)O)NO (centres undefined)  21 µM
14. CCCCC/C=C\C/C=C\C/C=C\C=C\C(CCO)CCCC(=O)O (centres undefined)  22 µM
15. CCCCC/C=C\C/C=C\C/C=C\C=C\C(CCS)CCCC(=O)O (centres undefined)  25 µM
16. CCCCC/C=C\C/C=C\C/C=C\C=C\C(N)CCCC(=O)O (centres undefined)  25 µM
17. CCCCC/C=C\C/C=C\C/C=C\C=C\C1CCCC(=O)O1 (centres undefined)  27 µM
18. CCCCC/C=C\C/C=C\C/C=C\C=C\C(CO)CCCC(=O)O (centres undefined)  29 µM
19. CCCCC/C=C\C/C=C\C/C=C\C=C\C(CCCS)CCCC(=O)O (centres undefined)  36 µM
20. CCCCC/C=C\C/C=C\C/C=C\C=C\C1CC(=O)CC(CC(=O)O)C1 (centres undefined)  59 µM
21. CCCCC/C=C\C/C=C\C/C=C\C=C\C(CCCC(=O)O)OC(C)=O (centres undefined)  68 µM
22. CCCCC/C=C\C/C=C\C/C=C\C=C\C(CCCC(=O)O)CC(=O)O (centres undefined)  96 µM
23. CCCCC/C=C\C/C=C\C/C=C\C=C\C(CCCO)CCCC(=O)O (centres undefined)  97 µM

These molecules were tested against T2, Polyunsaturated fatty acid 5-lipoxygenase (Rattus norvegicus) (UniProt P12527) (assay: In vitro inhibitory activity against 5-Lipoxygenase from rat basophilic leukemia cells at 30 uM concentration).
T2 sequence (whole entry): T1 sequence (P12527 whole entry)
Procedure, shortened: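 20000g supernatant of homogenized RBL-1 cells (7.5×10^6 cell equivalents/mL) preincubated 20 min at 37 °C with inhibitor or vehicle (2% Me₂SO) in pH 6.8 BES/PIPES buffer with EDTA, NaCl, 0.7 mM CaCl₂. Reaction started with 66 μM [¹⁴C]arachidonic acid. [¹⁴C]-5-HETE counted by liquid scintillation, corrected for [³H]-5-HETE recovery. Inhibition = % reduction vs control.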

Molecule `CCCCC/C=C\C/C=C\C/C=C\C=C\C1CCCC(=O)C1` (centres undefined) has an inhibition of 27%.
